≈ marks a conversion by molar mass, not a printed value.
Columns and labels:
[1] = molecular target: T1, Adenosine receptor A2b (Homo sapiens) (UniProt P29275); experiment: Displacement of [3H]PSB-603 from human adenosine A2B receptor expressed in CHO cell membranes at 1 uM relative to control
T1 sequence (whole entry): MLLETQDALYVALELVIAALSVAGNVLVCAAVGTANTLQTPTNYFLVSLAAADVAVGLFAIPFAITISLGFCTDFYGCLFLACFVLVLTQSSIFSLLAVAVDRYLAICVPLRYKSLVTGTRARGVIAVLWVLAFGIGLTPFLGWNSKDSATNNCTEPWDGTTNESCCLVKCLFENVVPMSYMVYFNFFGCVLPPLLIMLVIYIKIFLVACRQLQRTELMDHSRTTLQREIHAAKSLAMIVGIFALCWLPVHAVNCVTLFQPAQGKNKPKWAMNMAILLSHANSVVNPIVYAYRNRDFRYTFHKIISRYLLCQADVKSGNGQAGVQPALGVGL

Adenosine receptor A2b [2] = molecular target: T2, Adenosine receptor A2b (Homo sapiens, UniProt P29275); experiment: […] from human adenosine A2B receptor expressed in CHO cell membranes; settings: in the assay text read “[3H]PSB-603” for “[3H]PSB-602”
T2 sequence (P29275 whole entry): T1 sequence (whole entry)
Outline: (§1)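 Membranes from CHO cells recombinantly expressing human A2B or A3 receptor. Radioligands are [3H]PSB-603 for A2B and [3H]PSB-11 for A3. Competition curves use six to ten test-compound concentrations spanning three orders of magnitude, with at least three independent experiments.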

[3] = molecular target: T3, Adenosine receptor A3 (Homo sapiens) (UniProt P0DMS8); experiment: Displacement of [3H]PSB-11 from human adenosine A3 receptor expressed in CHO cell membranes at 1 uM relative to control
T3 sequence (whole entry): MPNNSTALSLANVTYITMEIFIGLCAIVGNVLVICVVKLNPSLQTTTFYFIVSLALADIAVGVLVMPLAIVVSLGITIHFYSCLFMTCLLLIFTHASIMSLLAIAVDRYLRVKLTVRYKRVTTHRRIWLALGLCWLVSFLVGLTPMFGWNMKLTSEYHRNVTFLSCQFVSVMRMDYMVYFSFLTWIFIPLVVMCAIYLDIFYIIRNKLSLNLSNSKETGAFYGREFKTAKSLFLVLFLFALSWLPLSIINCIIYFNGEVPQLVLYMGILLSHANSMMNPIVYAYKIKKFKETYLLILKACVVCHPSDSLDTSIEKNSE

Adenosine receptor A1 = molecular target: T4, Adenosine receptor A1 (Rattus norvegicus, UniProt P25099); experiment: Displacement of [3H]CCPA from adenosine A1 receptor in rat brain cortical membranes; type: cell membranes
T4 sequence (P25099 whole entry): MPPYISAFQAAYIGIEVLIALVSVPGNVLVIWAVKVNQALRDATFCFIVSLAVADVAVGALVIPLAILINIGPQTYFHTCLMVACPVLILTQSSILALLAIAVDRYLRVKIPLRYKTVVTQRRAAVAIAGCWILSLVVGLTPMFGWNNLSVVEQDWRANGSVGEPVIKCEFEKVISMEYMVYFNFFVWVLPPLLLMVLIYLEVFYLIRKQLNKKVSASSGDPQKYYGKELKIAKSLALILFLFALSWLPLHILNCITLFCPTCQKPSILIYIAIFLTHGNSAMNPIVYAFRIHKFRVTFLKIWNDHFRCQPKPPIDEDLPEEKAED
Outline: (§2)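 Membrane radioligand binding: A1 in rat brain cortical membranes and A2A in rat brain striatal membranes, with human A1 and A2A in recombinant CHO cell membranes. Radioligands are [3H]CCPA for A1 and [3H]MSX-2 for A2A. Full concentration-inhibition curves use six to ten concentrations spanning three orders of magnitude, with at least three independent experiments.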

Adenosine receptor A3 = molecular target: T5, Adenosine receptor A3 (Homo sapiens, UniProt P0DMS8); experiment: Displacement of [3H]PSB-11 from human adenosine A3 receptor expressed in CHO cell membranes
T5 sequence (P0DMS8 whole entry): T3 sequence (whole entry)
Outline: as §1

[4] = molecular target: T6, Adenosine receptor A1 (Rattus norvegicus) (UniProt P25099); experiment: Displacement of [3H]CCPA from adenosine A1 receptor in rat brain cortical membranes at 1 uM relative to control; type: cell membranes
T6 sequence (whole entry): T4 sequence (P25099 whole entry)

Adenosine receptor A2a = Adenosine receptor A2a (Rattus norvegicus, UniProt P30543); experiment: Displacement of [3H]MSX-2 from adenosine A2A receptor in rat brain striatal membranes; type: cell membranes, Striatum, Membrane
Outline: as §2

[5] = Solubility of compound in water after over night incubation by UV spectroscopic method; type: physicochemical
Outline: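 Compound (10 mg, basic form) is suspended in 2 mL water, boiled 5 min, left overnight at 20 °C and filtered. The filtrate is diluted 10–80-fold in MeOH and read by UV in 90% MeOH/H2O. Concentration comes from seven-point standard curves (10^-3 to 10^-1 mg/mL) by linear regression, multiplied by the dilution factor.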

[6] = molecular target: Adenosine receptor A2a (Rattus norvegicus) (UniProt P30543); experiment: Displacement of [3H]MSX-2 from adenosine A2A receptor in rat brain striatal membranes at 1 uM relative to control; type: cell membranes; settings: Striatum, Membrane
Adenosine receptor A2b [7] = molecular target: T2, Adenosine receptor A2b; experiment: Displacement of [3H]PSB-603 from human adenosine A2B receptor expressed in CHO cell membranes
[8] = (§3) Drug level in human liver microsomes treated with 2-(4-(2-(1,3-Dibutyl-2,4-dioxo-1,2,3,4,7,8-hexahydropyrimido[2,1-f]purin-9(6H)-yl)ethyl)phenoxy)-N-(3-(diethylamino)propyl)-acetamide at 50 uM preincubated for 5 mins followed by addition of NADPH regenerating system and measured after 120 mins by UPLC/MS analysis; type: ADME, microsome; settings: 2 h
Outline: (§4)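 Incubations use pooled human (adult male and female) or rat liver microsomes at 1 mg/ml in 0.1 M Tris-HCl pH 7.4 with compound at 50 μM. After 5 min preincubation at 37 °C, an NADPH regenerating system is added to start the reaction. Cold methanol stops it at 120 min; samples are centrifuged and the supernatant analysed by UPLC/MS.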

[9] = as §3, with “rat” for “human”; type: ADME, microsome; settings: 2 h
Outline: as §4

Adenosine receptor A2a (Rattus norvegicus), sequence (P30543 whole entry): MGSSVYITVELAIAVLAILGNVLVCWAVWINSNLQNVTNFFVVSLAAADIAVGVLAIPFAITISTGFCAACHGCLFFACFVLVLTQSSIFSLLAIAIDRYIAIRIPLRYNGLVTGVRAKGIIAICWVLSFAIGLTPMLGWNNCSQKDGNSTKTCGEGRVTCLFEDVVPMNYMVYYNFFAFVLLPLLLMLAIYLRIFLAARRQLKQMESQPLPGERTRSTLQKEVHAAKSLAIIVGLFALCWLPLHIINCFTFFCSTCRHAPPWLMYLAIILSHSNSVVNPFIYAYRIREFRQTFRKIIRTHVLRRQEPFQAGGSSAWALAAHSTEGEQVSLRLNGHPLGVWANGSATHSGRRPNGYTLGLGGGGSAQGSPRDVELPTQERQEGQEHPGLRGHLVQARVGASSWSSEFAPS
Adenosine receptor A2a, sequence (P30543 whole entry): as above

inhibition [1] [%]	Ki (Adenosine receptor A2b [2]) [nM]	inhibition [3] [%]	Ki (Adenosine receptor A1) [nM]	Ki (Adenosine receptor A3) [nM]	inhibition [4] [%]	Ki (Adenosine receptor A2a) [nM]	solubility [5] [µM]	inhibition [6] [%]	Ki (Adenosine receptor A2b [7]) [nM]	Drug metabolism [8]	Drug metabolism [9]	SMILES
31	> 1000	23	> 10000	> 1000	27	2270	–	–	–	–	–	CCCCn1c(=O)c2c(nc3n2CCCN3CCc2ccc(OCC(=O)NCCc3ccc(S(N)(=O)=O)cc3)cc2)n(CCCC)c1=O
–	179	–	120	508	–	271	1080 (≈ 615 µg/mL)	–	–	–	–	CCCn1c(=O)c2c(nc3n2CCCN3CCc2ccc(OCC(=O)NCCN(CC)CC)cc2)n(CCC)c1=O
-4	> 1000	–	> 10000	1090	18	> 10000	–	24	–	–	–	CCCn1c(=O)c2c(nc3n2CCCN3CCc2ccc(OCC(=O)NCc3ccc(Cl)cc3)cc2)n(CCC)c1=O
43	> 1000	40	1010	> 1000	–	> 10000	–	32	–	–	–	CCCCn1c(=O)c2c(nc3n2CCCN3CCc2ccc(OCC(=O)NCc3ccc(F)cc3)cc2)n(CCCC)c1=O
18	> 1000	42	684	> 1000	–	6520	–	–	–	–	–	CCCCn1c(=O)c2c(nc3n2CCCN3CCc2ccc(OCC(=O)NCc3cccc(Cl)c3)cc2)n(CCCC)c1=O
–	578	–	320	602	–	1290	–	–	–	–	–	CCCCn1c(=O)c2c(nc3n2CCCN3CCc2ccc(OCC(=O)NCc3ccccc3)cc2)n(CCCC)c1=O
–	862	–	605	1000	–	637	–	–	–	–	–	CCCn1c(=O)c2c(nc3n2CCCN3CCc2ccc(OCC(=O)NCCCn3ccnc3)cc2)n(CCC)c1=O
22	> 1000	34	> 10000	> 1000	26	3230	–	–	–	–	–	CCCn1c(=O)c2c(nc3n2CCCN3CCc2ccc(OCC(=O)NCc3ccccc3)cc2)n(CCC)c1=O
–	–	–	145	458	–	335	–	–	306	–	–	CCCn1c(=O)c2c(nc3n2CCCN3CCc2ccc(OCC(=O)NCCCNC3CCCCC3)cc2)n(CCC)c1=O
–	452	33	146	> 1000	–	320	–	–	–	–	–	CCCn1c(=O)c2c(nc3n2CCCN3CCc2ccc(OCC(=O)NCCCN3CCCC3)cc2)n(CCC)c1=O
39	> 1000	31	563	> 1000	–	1360	–	–	–	–	–	CCCn1c(=O)c2c(nc3n2CCCN3CCc2ccc(OCC(=O)NCCc3ccccn3)cc2)n(CCC)c1=O
–	–	–	–	–	–	–	–	–	–	Metabolite_Detected	Metabolite_Detected	CCCCn1c(=O)c2c(nc3n2CCCN3CCc2ccc(OCC(=O)NCCCNCC)cc2)n(CCCC)c1=O
39	> 1000	28	> 10000	> 1000	22	> 10000	–	37	–	–	–	CCCn1c(=O)c2c(nc3n2CCCN3CCc2ccc(OCC(=O)NCc3cccc(OC)c3)cc2)n(CCC)c1=O
–	215	–	118	353	–	1250	–	–	–	–	–	CCCCn1c(=O)c2c(nc3n2CCCN3CCc2ccc(OCC(=O)NCCCNC3CCCCC3)cc2)n(CCCC)c1=O
31	> 1000	41	> 10000	> 1000	37	1360	–	–	–	–	–	CCCn1c(=O)c2c(nc3n2CCCN3CCc2ccc(OCC(=O)NCc3ccc(F)cc3)cc2)n(CCC)c1=O
31	> 1000	23	593	> 1000	–	7310	–	–	–	–	–	CCCCn1c(=O)c2c(nc3n2CCCN3CCc2ccc(OCC(=O)NCc3ccc(Cl)cc3)cc2)n(CCCC)c1=O
41	> 1000	41	1590	> 1000	–	1630	–	–	–	–	–	CCCCn1c(=O)c2c(nc3n2CCCN3CCc2ccc(OCC(=O)NCc3cccc(OC)c3)cc2)n(CCCC)c1=O
30	> 1000	28	10000	> 1000	45	1870	–	–	–	–	–	CCCn1c(=O)c2c(nc3n2CCCN3CCc2ccc(OCC(=O)NCCc3ccc(S(N)(=O)=O)cc3)cc2)n(CCC)c1=O
–	–	–	113	509	–	551	–	–	193	–	–	CCCn1c(=O)c2c(nc3n2CCCN3CCc2ccc(OCC(=O)NCCN3CCCC3)cc2)n(CCC)c1=O
–	911	21	509	> 1000	–	1120	–	–	–	–	–	CCCn1c(=O)c2c(nc3n2CCCN3CCc2ccc(OCC(=O)NCCN3CCOCC3)cc2)n(CCC)c1=O
22	> 1000	–	1370	572	–	807	–	–	–	–	–	CCCn1c(=O)c2c(nc3n2CCCN3CCc2ccc(OCC(=O)NCc3cccc(Cl)c3)cc2)n(CCC)c1=O
–	–	–	–	–	–	–	–	–	–	Metabolite_Detected	Metabolite_Detected	CCCCn1c(=O)c2c(nc3n2CCCN3CCc2ccc(OCC(=O)NCCC(=O)O)cc2)n(CCCC)c1=O
–	298	46	181	> 1000	–	671	–	–	–	–	–	CCCCn1c(=O)c2c(nc3n2CCCN3CCc2ccc(OCC(=O)NCCN3CCOCC3)cc2)n(CCCC)c1=O
–	–	36	136	> 1000	–	303	823 (≈ 479 µg/mL)	–	340	–	–	CCCn1c(=O)c2c(nc3n2CCCN3CCc2ccc(OCC(=O)NCCCN(CC)CC)cc2)n(CCC)c1=O
–	–	–	–	–	–	–	–	–	–	–	Metabolite_Detected	CCCCn1c(=O)[nH]c2nc3n(c2c1=O)CCCN3CCc1ccc(OCC(=O)NCCCN(CC)CC)cc1
39	> 1000	44	382	> 1000	–	1070	–	–	–	–	–	CCCCn1c(=O)c2c(nc3n2CCCN3CCc2ccc(OCC(=O)NCCc3ccccn3)cc2)n(CCCC)c1=O
–	275	–	194	868	–	569	–	–	–	–	–	CCCCn1c(=O)c2c(nc3n2CCCN3CCc2ccc(OCC(=O)NCCCn3ccnc3)cc2)n(CCCC)c1=O
–	–	–	50.7	155	–	242	189 (≈ 113 µg/mL)	–	113	–	–	CCCCn1c(=O)c2c(nc3n2CCCN3CCc2ccc(OCC(=O)NCCN(CC)CC)cc2)n(CCCC)c1=O

Source: ChEMBL document CHEMBL4257504, “Tricyclic xanthine derivatives containing a basic substituent: adenosine receptor affinity and drug-related properties” (Medchemcomm, 2018)
